A short description of series [1]: Cytotoxicity in human HeLa cells assessed as reduction in cell viability incubated for 3 days by MTT assay. The class given is cell-based. The procedure, abridged: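 Uninfected HeLa cells; CC50 is the concentration lowering cell viability by 50%.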
A general note: Tetrazolium assays rely on reduction of a dye to a coloured formazan, in cell work by metabolically active cells.

The nature of series [2]: Selectivity index, ratio of CC50 for human HeLa cells to EC50 for human coxsackievirus B1 infected in human HeLa cells. It counts as toxicity, cell-based. Conditions: read-out: Ratio CC50/EC50. The procedure, abridged: (§1)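 Cytopathic-effect reduction assay in HeLa cells infected with coxsackievirus B1, B3 or poliovirus 3, with pleconaril as reference. EC50 is the concentration that improves viability of infected HeLa cells by 50%. CC50 is the concentration that reduces viability of uninfected HeLa cells by 50%. SI is CC50/EC50.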

The subject of series [3] is Poliovirus 3. The series is described as follows: Antiviral activity against human poliovirus 3 infected in human HeLa cells assessed as reduction in virus-induced cytopathicity incubated for 3 days by MTT assay. It counts as functional, cell-based. Conditions: Enterovirus C, 72 h. In outline: as §1
(In general: Cytopathic effects are the visible damage that an infection or toxin causes in cultured cells.)

Series [4] concerns Coxsackievirus B1. The series is described as follows: Antiviral activity against human coxsackievirus B1 infected in human HeLa cells assessed as reduction in virus-induced cytopathicity incubated for 3 days by MTT assay. The class given is functional, cell-based. Conditions: Enterovirus B, 72 h. In outline: (§2)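 HeLa cells infected with enterovirus (coxsackievirus B1 or B3); protection from virus-induced cytopathic effect measured. EC50 is the concentration restoring 50% viability of the infected cells. Pleconaril served as reference.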

Series [5] is described as follows: Selectivity index, ratio of CC50 for human HeLa cells to EC50 for human coxsackievirus B3 infected in human HeLa cells. It counts as toxicity, cell-based. Conditions: read-out: Ratio CC50/EC50. In outline:
as §1

Series [6] deals with Coxsackievirus B3. The series is described as follows: Antiviral activity against human coxsackievirus B3 infected in human HeLa cells assessed as reduction in virus-induced cytopathicity incubated for 3 days by MTT assay. It counts as functional, cell-based. The following applies: Enterovirus B, 72 h. In outline: as §2
Series [7] can be described thus: Antiviral activity against human rhinovirus 71 infected in human H1HeLa cells assessed as reduction in virus-induced cytopathicity incubated for 3 days by MTT assay. The class given is functional, cell-based, Human rhinovirus A71. Conditions: Rhinovirus A, H1-HeLa, 72 h. In outline:
(§3)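 H1 HeLa cells infected with rhinovirus (14, 21 or 71); EC50 is the concentration restoring 50% viability of the infected cells. Pleconaril served as reference.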

In series [8] the test system is Liver. Briefly: Stability in human liver microsomes assessed as compound remaining by mass spectrometry. The class given is ADME, microsome. The procedure, abridged: (§4)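 Phase I metabolic stability in human or rat liver microsomes, with buspirone as reference. Parent compound remaining was quantified by quantitative mass spectrometry and expressed as a percentage.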
For orientation: Liver microsomes are vesicles of endoplasmic reticulum, rich in cytochrome P450 enzymes.

Series [9] can be described thus: Cytotoxicity in human H1HeLa cells assessed as reduction in cell viability incubated for 3 days by MTT assay. It counts as cell-based, H1-HeLa. In outline:
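Uninfected H1 HeLa cells; CC50 is the concentration lowering cell viability by 50%.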

Series [10] deals with rhinovirus A21. Briefly: Antiviral activity against human rhinovirus 21 infected in human H1HeLa cells assessed as reduction in virus-induced cytopathicity incubated for 3 days by MTT assay. The class given is functional, cell-based. The following applies: Rhinovirus A, H1-HeLa, 72 h. In outline: as §3
Series [11] relates to rhinovirus B14. Briefly: Antiviral activity against human rhinovirus 14 infected in human H1HeLa cells assessed as reduction in virus-induced cytopathicity incubated for 3 days by MTT assay. The class given is functional, cell-based. Conditions: Rhinovirus B, H1-HeLa, 72 h. The procedure, abridged:
as §3

Series [12] can be described thus: Selectivity index, ratio of CC50 for human HeLa cells to EC50 for human poliovirus 3 infected in human HeLa cells. It counts as toxicity, cell-based. The following applies: read-out: Ratio CC50/EC50. In outline:
as §1

Series [13] deals with Liver. Briefly: Stability in rat liver microsomes assessed as compound remaining by mass spectrometry. It counts as ADME, microsome. In outline: as §4

Some results are limits rather than exact numbers.

Turning to `CC(C)(C)C1CCc2c(sc3c2c(=O)n(-c2ccccc2)c2nncn32)C1` (stereo not drawn), the CC50 at 72 h in series [1] is greater than 100 µM; in series [9], 9.6 µM. The selectivity ratio was greater than 11.2 in series [2], greater than 11.5 in series [5] and greater than 51.2 in [12]. Moreover, the half-maximal effective concentration (EC50) in series [3] turned out to be 1.95 µM; in series [4], 8.85 µM; in series [6], 8.65 µM; in series [7], 1.6 µM; in series [10], 2.5 µM; in series [11] it was 1.7 µM. In addition, the Stability in series [8] stood at 63.2%; in series [13], 51.5%.

In general, CC50 refers to the concentration that lowers cell viability or growth by half. By EC50 is commonly meant the concentration giving half of the maximal effect.

The values are drawn from ChEMBL document CHEMBL4033733, “Enterovirus inhibitory activity of C-8-tert-butyl substituted 4-aryl-6,7,8,9-tetrahydrobenzo[4,5]thieno[3,2-e][1,2,4]triazolo[4,3-a]pyrimidin-5(4H)-ones” (Bioorg Med Chem Lett, 2017).
